Laboratory results as given in ChEMBL document CHEMBL4689842, “EUbOPEN Chemogenomics Library wave 1” (2021).

Legend:
U2OS [1] = assay: Multiplex assay against U2OS; type: toxicity, cell-based; details: human
Method in brief: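 Hoechst33342, BioTracker Green Microtubule Cytoskeleton Dye, MitoTracker Red and Annexin V Alexa Fluor 680 were added to live cells at seeding, and imaging on a CQ1 microscope at 37°C and 5% CO2 followed compound addition. Gating by CellPathfinder machine learning separated cells into Hoechst high-intensity objects or normal cells, then normal cells into healthy, pyknosed or fragmented nuclei, then pyknosed cells into mitotic or apoptotic. Per cents of healthy-nucleus cells are reported for the tubulin, mitochondrial-mass and membrane-permeability phenotypes.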

U2OS [2] = assay: Incucyte cell viability with U2OS; type: toxicity, cell-based; details: human, 10 µM, compound concentration 10 uM; further: filed as whole numbers so only -1 and 0 and 1 occur
[3] = 12 h, 1 µM, compound concentration 1 uM, replicate 1
[4] = 12 h, 1 µM, compound concentration 1 uM, replicate 2
[5] = 12 h, 10 µM, compound concentration 10 uM, replicate 1
[6] = 12 h, 10 µM, compound concentration 10 uM, replicate 2
[7] = 24 h, 1 µM, compound concentration 1 uM, replicate 1
[8] = 24 h, 1 µM, compound concentration 1 uM, replicate 2
[9] = 24 h, 10 µM, compound concentration 10 uM, replicate 1
[10] = 24 h, 10 µM, compound concentration 10 uM, replicate 2
[11] = 0 h, replicate number 2, timepoint 0 hours
[12] = 18 h, replicate number 1, timepoint 18 hours
[13] = 24 h, replicate number 1, timepoint 24 hours

NC(=O)c1ccc2nc(-c3ccc(C4(N)CCC4)cc3)c(-c3ccccc3)n2n1 [BAY-1125976]
Population Apoptotic (%) (U2OS [1]; [3]): 52% | Population Healthy Nuclei (%) (U2OS [1]; [3]): 79% | Population Hoechst High Intensity Objects (%) (U2OS [1]; [3]): 6% | Population Mitochondria Different-Phenotype (%) (U2OS [1]; [3]): 19% | Population Mitotic Cells (%) (U2OS [1]; [3]): 47% | Population Normal (%) (U2OS [1]; [3]): 93% | Population Tubulin-Different-Phenotype (%) (U2OS [1]; [3]): 46% | Total Cell Count (U2OS [1]; [3]): 239 | Population Apoptotic (%) (U2OS [1]; [4]): 42% | Population Healthy Nuclei (%) (U2OS [1]; [4]): 80% | Population Hoechst High Intensity Objects (%) (U2OS [1]; [4]): 12% | Population Mitotic Cells (%) (U2OS [1]; [4]): 57% | Population Normal (%) (U2OS [1]; [4]): 87% | Population Tubulin-Different-Phenotype (%) (U2OS [1]; [4]): 35% | Total Cell Count (U2OS [1]; [4]): 109 | Population Apoptotic (%) (U2OS [1]; [5]): 66% | Population Healthy Nuclei (%) (U2OS [1]; [5]): 92% | Population Mitochondria Different-Phenotype (%) (U2OS [1]; [5]): 24% | Population Mitotic Cells (%) (U2OS [1]; [5]): 33% | Population Tubulin-Different-Phenotype (%) (U2OS [1]; [5]): 27% | Total Cell Count (U2OS [1]; [5]): 210 | Population Apoptotic (%) (U2OS [1]; [6]): 20% | Population Healthy Nuclei (%) (U2OS [1]; [6]): 88% | Population Hoechst High Intensity Objects (%) (U2OS [1]; [6]): 4% | Population Mitochondria Different-Phenotype (%) (U2OS [1]; [6]): 23% | Population Mitotic Cells (%) (U2OS [1]; [6]): 80% | Population Normal (%) (U2OS [1]; [6]): 95% | Population Tubulin-Different-Phenotype (%) (U2OS [1]; [6]): 18% | Total Cell Count (U2OS [1]; [6]): 165 | Population Apoptotic (%) (U2OS [1]; [7]): 42% | Population Healthy Nuclei (%) (U2OS [1]; [7]): 76% | Population Hoechst High Intensity Objects (%) (U2OS [1]; [7]): 5% | Population Mitochondria Different-Phenotype (%) (U2OS [1]; [7]): 18% | Population Mitotic Cells (%) (U2OS [1]; [7]): 57% | Population Normal (%) (U2OS [1]; [7]): 94% | Population Tubulin-Different-Phenotype (%) (U2OS [1]; [7]): 23% | Total Cell Count (U2OS [1]; [7]): 273 | Population Apoptotic (%) (U2OS [1]; [8]): 44% | Population Healthy Nuclei (%) (U2OS [1]; [8]): 77% | Population Hoechst High Intensity Objects (%) (U2OS [1]; [8]): 8% | Population Mitochondria Different-Phenotype (%) (U2OS [1]; [8]): 20% | Population Mitotic Cells (%) (U2OS [1]; [8]): 55% | Population Normal (%) (U2OS [1]; [8]): 91% | Population Tubulin-Different-Phenotype (%) (U2OS [1]; [8]): 13% | Total Cell Count (U2OS [1]; [8]): 124 | Population Apoptotic (%) (U2OS [1]; [9]): 33% | Population Hoechst High Intensity Objects (%) (U2OS [1]; [9]): 1% | Population Mitochondria Different-Phenotype (%) (U2OS [1]; [9]): 31% | Population Mitotic Cells (%) (U2OS [1]; [9]): 66% | Population Normal (%) (U2OS [1]; [9]): 98% | Population Tubulin-Different-Phenotype (%) (U2OS [1]; [9]): 30% | Total Cell Count (U2OS [1]; [9]): 258 | Population Apoptotic (%) (U2OS [1]; [10]): 7% | Population Healthy Nuclei (%) (U2OS [1]; [10]): 87% | Population Hoechst High Intensity Objects (%) (U2OS [1]; [10]): 5% | Population Mitochondria Different-Phenotype (%) (U2OS [1]; [10]): 28% | Population Mitotic Cells (%) (U2OS [1]; [10]): 92% | Population Normal (%) (U2OS [1]; [10]): 94% | Population Tubulin-Different-Phenotype (%) (U2OS [1]; [10]): 25% | Total Cell Count (U2OS [1]; [10]): 213 | Growth Rate (U2OS [2]; [11]): 0 | Growth Rate (U2OS [2]; [12]): 1 | Growth Rate (U2OS [2]; [13]): 1

CC[C@@H]1C(=O)N(C)c2cnc(Nc3ccc(C(=O)NC4CCN(C)CC4)cc3OC)nc2N1C1CCCC1 [BI-2536]
Population Apoptotic (%) (U2OS [1]; [3]): 100% | Population Fragmented Nuclei (%) (U2OS [1]; [3]): 16% | Population Healthy Nuclei (%) (U2OS [1]; [3]): 80% | Population Hoechst High Intensity Objects (%) (U2OS [1]; [3]): 1% | Population Membrane Permeable-Phenotype (%) (U2OS [1]; [3]): 40% | Population Mitochondria Different-Phenotype (%) (U2OS [1]; [3]): 16% | Population Mitotic Cells (%) (U2OS [1]; [3]): 0% | Population Normal (%) (U2OS [1]; [3]): 98% | Population Pyknosed Nuclei (%) (U2OS [1]; [3]): 3% | Population Tubulin-Different-Phenotype (%) (U2OS [1]; [3]): 35% | Total Cell Count (U2OS [1]; [3]): 142 | Population Apoptotic (%) (U2OS [1]; [4]): 70% | Population Fragmented Nuclei (%) (U2OS [1]; [4]): 10% | Population Healthy Nuclei (%) (U2OS [1]; [4]): 79% | Population Hoechst High Intensity Objects (%) (U2OS [1]; [4]): 8% | Population Membrane Permeable-Phenotype (%) (U2OS [1]; [4]): 33% | Population Mitochondria Different-Phenotype (%) (U2OS [1]; [4]): 24% | Population Mitotic Cells (%) (U2OS [1]; [4]): 30% | Population Normal (%) (U2OS [1]; [4]): 91% | Population Pyknosed Nuclei (%) (U2OS [1]; [4]): 10% | Population Tubulin-Different-Phenotype (%) (U2OS [1]; [4]): 34% | Total Cell Count (U2OS [1]; [4]): 107 | Population Apoptotic (%) (U2OS [1]; [5]): 76% | Population Fragmented Nuclei (%) (U2OS [1]; [5]): 15% | Population Healthy Nuclei (%) (U2OS [1]; [5]): 76% | Population Hoechst High Intensity Objects (%) (U2OS [1]; [5]): 2% | Population Membrane Permeable-Phenotype (%) (U2OS [1]; [5]): 41% | Population Mitochondria Different-Phenotype (%) (U2OS [1]; [5]): 72% | Population Mitotic Cells (%) (U2OS [1]; [5]): 23% | Population Normal (%) (U2OS [1]; [5]): 97% | Population Pyknosed Nuclei (%) (U2OS [1]; [5]): 8% | Population Tubulin-Different-Phenotype (%) (U2OS [1]; [5]): 99% | Total Cell Count (U2OS [1]; [5]): 160 | Population Apoptotic (%) (U2OS [1]; [6]): 81% | Population Fragmented Nuclei (%) (U2OS [1]; [6]): 23% | Population Healthy Nuclei (%) (U2OS [1]; [6]): 67% | Population Hoechst High Intensity Objects (%) (U2OS [1]; [6]): 8% | Population Membrane Permeable-Phenotype (%) (U2OS [1]; [6]): 51% | Population Mitochondria Different-Phenotype (%) (U2OS [1]; [6]): 94% | Population Mitotic Cells (%) (U2OS [1]; [6]): 18% | Population Normal (%) (U2OS [1]; [6]): 91% | Population Pyknosed Nuclei (%) (U2OS [1]; [6]): 9% | Population Tubulin-Different-Phenotype (%) (U2OS [1]; [6]): 100% | Total Cell Count (U2OS [1]; [6]): 123 | Population Apoptotic (%) (U2OS [1]; [7]): 46% | Population Fragmented Nuclei (%) (U2OS [1]; [7]): 17% | Population Healthy Nuclei (%) (U2OS [1]; [7]): 73% | Population Hoechst High Intensity Objects (%) (U2OS [1]; [7]): 2% | Population Membrane Permeable-Phenotype (%) (U2OS [1]; [7]): 20% | Population Mitochondria Different-Phenotype (%) (U2OS [1]; [7]): 29% | Population Mitotic Cells (%) (U2OS [1]; [7]): 53% | Population Normal (%) (U2OS [1]; [7]): 97% | Population Pyknosed Nuclei (%) (U2OS [1]; [7]): 9% | Population Tubulin-Different-Phenotype (%) (U2OS [1]; [7]): 17% | Total Cell Count (U2OS [1]; [7]): 145 | Population Apoptotic (%) (U2OS [1]; [8]): 55% | Population Fragmented Nuclei (%) (U2OS [1]; [8]): 21% | Population Healthy Nuclei (%) (U2OS [1]; [8]): 69% | Population Hoechst High Intensity Objects (%) (U2OS [1]; [8]): 12% | Population Membrane Permeable-Phenotype (%) (U2OS [1]; [8]): 15% | Population Mitochondria Different-Phenotype (%) (U2OS [1]; [8]): 35% | Population Mitotic Cells (%) (U2OS [1]; [8]): 44% | Population Normal (%) (U2OS [1]; [8]): 87% | Population Pyknosed Nuclei (%) (U2OS [1]; [8]): 8% | Population Tubulin-Different-Phenotype (%) (U2OS [1]; [8]): 10% | Total Cell Count (U2OS [1]; [8]): 115 | Population Apoptotic (%) (U2OS [1]; [9]): 93% | Population Fragmented Nuclei (%) (U2OS [1]; [9]): 18% | Population Healthy Nuclei (%) (U2OS [1]; [9]): 72% | Population Hoechst High Intensity Objects (%) (U2OS [1]; [9]): 5% | Population Membrane Permeable-Phenotype (%) (U2OS [1]; [9]): 61% | Population Mitochondria Different-Phenotype (%) (U2OS [1]; [9]): 99% | Population Mitotic Cells (%) (U2OS [1]; [9]): 6% | Population Normal (%) (U2OS [1]; [9]): 94% | Population Pyknosed Nuclei (%) (U2OS [1]; [9]): 9% | Population Tubulin-Different-Phenotype (%) (U2OS [1]; [9]): 99% | Total Cell Count (U2OS [1]; [9]): 180 | Population Apoptotic (%) (U2OS [1]; [10]): 88% | Population Fragmented Nuclei (%) (U2OS [1]; [10]): 22% | Population Healthy Nuclei (%) (U2OS [1]; [10]): 70% | Population Hoechst High Intensity Objects (%) (U2OS [1]; [10]): 10% | Population Membrane Permeable-Phenotype (%) (U2OS [1]; [10]): 84% | Population Mitochondria Different-Phenotype (%) (U2OS [1]; [10]): 100% | Population Mitotic Cells (%) (U2OS [1]; [10]): 11% | Population Normal (%) (U2OS [1]; [10]): 89% | Population Pyknosed Nuclei (%) (U2OS [1]; [10]): 7% | Population Tubulin-Different-Phenotype (%) (U2OS [1]; [10]): 100% | Total Cell Count (U2OS [1]; [10]): 135 | Growth Rate (U2OS [2]; [11]): 0 | Growth Rate (U2OS [2]; 6 h, replicate number 1, timepoint 6 hours): 0 | Growth Rate (U2OS [2]; 12 h, replicate number 1, timepoint 12 hours): 0 | Growth Rate (U2OS [2]; [12]): 0 | Growth Rate (U2OS [2]; 18 h, replicate number 2, timepoint 18 hours): 1 | Growth Rate (U2OS [2]; [13]): 0 | Growth Rate (U2OS [2]; 24 h, replicate number 2, timepoint 24 hours): 1
